Results collected from several papers.
Protocols differ between the studies behind these lines.
Cell line: HepG2
Read-out: cell growth or viability

`Cc1ccc(-c2cc(-c3ccc(Cl)cc3)c3c(=O)[nH]c(=O)[nH]c3n2)cc1` gave an IC50 of 8.46 µM (MTT; 48 h).
For `O=C(O)Cc1csc(NC(=O)c2cc3ccccc3[nH]2)n1`, the IC50 was 13.9 µM (MTT; 24 h).
The IC50 of `COc1nc(NCc2cn(-c3ccc(C(=O)Nc4ccccc4)cc3)nn2)nc(OC)n1` is reported as 1.48 µM (MTT; 72 h).
`Cc1ccc(-c2cc(-c3ccc(Cl)c(F)c3)c3c(=O)n(C)c(=O)n(C)c3n2)cc1` gave an IC50 of 38.8 µM (MTT; 48 h).
`CN(C)c1cc(NC(=O)CCc2cccnc2)c(O)c2c1C[C@H]1C[C@H]3[C@H](N(C)C)C(O)=C(C(N)=O)C(=O)[C@@]3(O)C(O)=C1C2=O` gave an IC50 of > 200 µg/mL (ATP luminescence; 72 h).
`Cc1ccc(-c2cc(-c3c(Cl)cccc3Cl)c3c(=O)n(C)c(=O)n(C)c3n2)cc1` has an IC50 of 7.49 µM (MTT; 48 h).
For `COc1ccc2nc(N3CCOCC3)c(-c3cc(-c4cccc(O)c4)nc4[nH]nc(N)c34)cc2c1`, the IC50 was 0.087 µM (MTT; 72 h).
With `Cc1nc(Nc2ncc(C(=O)Nc3c(C)cccc3Cl)s2)cc(N2CCN(CCO)CC2)n1` the IC50 was 60.8 µM (MTT; 24 h).
For `CN(C)c1cc(NC(=O)Cc2cccnn2)c(O)c2c1C[C@H]1C[C@H]3[C@H](N(C)C)C(O)=C(C(N)=O)C(=O)[C@@]3(O)C(O)=C1C2=O`, the IC50 was > 200 µg/mL (ATP luminescence; 72 h).
With `COc1cccc2c1C(=O)c1c(O)c3c(c(O)c1C2=O)C[C@@](O)(C(=O)CO)C[C@@H]3O[C@H]1C[C@H](N)[C@H](O)[C@H](C)O1` the IC50 was 0.355 µM (MTT; 72 h).
With `Cc1ccc(-c2cc(-c3ccc(N(C)C)cc3)c3c(=O)[nH]c(=O)[nH]c3n2)cc1` the IC50 was 12.1 µM (MTT; 48 h).
With `O=C(C=Cc1ccccc1)Nc1cc(-c2ccnc(N3CCC(O)CC3)c2)ccn1` the IC50 was 0.111 µM (MTT; 72 h).
`COc1cccc2c1C(=O)c1c(O)c3c(c(O)c1C2=O)C[C@@](O)(C(=O)CO)C[C@@H]3O[C@H]1C[C@H](N)[C@H](O)[C@H](C)O1` gave an IC50 of 4.5 µM (MTT; 24 h).
For `CN(C)c1cc(NC(=O)Cc2cnccn2)c(O)c2c1C[C@H]1C[C@H]3[C@H](N(C)C)C(O)=C(C(N)=O)C(=O)[C@@]3(O)C(O)=C1C2=O`, the IC50 was > 200 µg/mL (ATP luminescence; 72 h).
`CCOc1nc(-c2cccc(O)c2)cc(-c2cc3ccccc3nc2N2CCOCC2)c1C#N` gave an IC50 of 0.132 µM (MTT; 72 h).
With `CN(C)c1cc(NC(=O)Cc2ccccn2)c(O)c2c1C[C@H]1C[C@H]3[C@H](N(C)C)C(O)=C(C(N)=O)C(=O)[C@@]3(O)C(O)=C1C2=O` the IC50 was > 200 µg/mL (ATP luminescence; 72 h).
`Clc1ccc(-c2nnc(Nc3ccc(C4=NNC(c5ccc(Cl)cc5)C4)cc3)c3ccccc23)cc1` (stereo not drawn) has an IC50 of 0.8 µM (MTT; 72 h).
`Nc1n[nH]c2nc(-c3cccc(O)c3)cc(-c3cc4cc(Cl)ccc4nc3N3CCOCC3)c12` gave an IC50 of 0.0907 µM (MTT; 72 h).
For `CN(C)c1cc(NC(=O)Cc2ccn(C)n2)c(O)c2c1C[C@H]1C[C@H]3[C@H](N(C)C)C(O)=C(C(N)=O)C(=O)[C@@]3(O)C(O)=C1C2=O`, the IC50 was > 200 µg/mL (ATP luminescence; 72 h).
For `COc1ccc(-c2cc(-c3ccccc3Cl)c3c(=O)n(C)c(=O)n(C)c3n2)cc1`, the IC50 was 18.9 µM (MTT; 48 h).
The IC50 of `CN(C)c1cc(NC(=O)Cc2ccncc2)c(O)c2c1C[C@H]1C[C@H]3[C@H](N(C)C)C(O)=C(C(N)=O)C(=O)[C@@]3(O)C(O)=C1C2=O` is reported as > 200 µg/mL (ATP luminescence; 72 h).
For `COc1ccc(-c2cc(-c3cc(OC)ccc3OC)c3c(=O)n(C)c(=O)n(C)c3n2)cc1`, the IC50 was 16.4 µM (MTT; 48 h).
For `CN(C)c1cc(NC(=O)Cc2ccccc2)c(O)c2c1C[C@H]1C[C@H]3[C@H](N(C)C)C(O)=C(C(N)=O)C(=O)[C@@]3(O)C(O)=C1C2=O`, the IC50 was 63.7 µg/mL (ATP luminescence; 72 h).
For `COc1ccc(-c2cc(-c3cc(OC)ccc3OC)c3c(=O)[nH]c(=O)[nH]c3n2)cc1`, the IC50 was 13.1 µM (MTT; 48 h).
